Measured values from ChEMBL document CHEMBL4433213, “Investigation on 2',3'-O-Substituted ATP Derivatives and Analogs as Novel P2X3 Receptor Antagonists” (ACS Med Chem Lett, 2019).

Key:
[1] = molecular target: T1, P2X purinoceptor 3 (Mus musculus) (UniProt Q3UR32); assay: Agonist activity at P2X3R in mouse TG sensory neurons assessed as induction of channel current at 1 uM at -65 mV holding potential by whole cell voltage clamp method relative to alpha,beta-meATP
T1 sequence (whole entry): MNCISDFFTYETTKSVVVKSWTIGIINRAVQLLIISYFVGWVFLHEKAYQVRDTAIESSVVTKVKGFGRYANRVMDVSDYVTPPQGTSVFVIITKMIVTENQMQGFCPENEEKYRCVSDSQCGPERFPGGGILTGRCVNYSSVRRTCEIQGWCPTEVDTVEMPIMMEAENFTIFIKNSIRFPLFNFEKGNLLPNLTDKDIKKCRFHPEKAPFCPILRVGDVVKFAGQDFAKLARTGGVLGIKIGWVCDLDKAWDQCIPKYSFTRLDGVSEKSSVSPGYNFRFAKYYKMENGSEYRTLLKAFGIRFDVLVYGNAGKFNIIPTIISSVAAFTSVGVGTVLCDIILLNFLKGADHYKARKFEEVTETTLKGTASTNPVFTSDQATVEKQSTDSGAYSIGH

[2] = molecular target: T2, P2X purinoceptor 4 (Homo sapiens) (UniProt Q99571); assay: Antagonist activity at human P2X4R transfected in human 1321N1 cells assessed as inhibition of ATP-induced calcium influx relative to control; assay type: cell-based; details: concentration not given here
T2 sequence (whole entry): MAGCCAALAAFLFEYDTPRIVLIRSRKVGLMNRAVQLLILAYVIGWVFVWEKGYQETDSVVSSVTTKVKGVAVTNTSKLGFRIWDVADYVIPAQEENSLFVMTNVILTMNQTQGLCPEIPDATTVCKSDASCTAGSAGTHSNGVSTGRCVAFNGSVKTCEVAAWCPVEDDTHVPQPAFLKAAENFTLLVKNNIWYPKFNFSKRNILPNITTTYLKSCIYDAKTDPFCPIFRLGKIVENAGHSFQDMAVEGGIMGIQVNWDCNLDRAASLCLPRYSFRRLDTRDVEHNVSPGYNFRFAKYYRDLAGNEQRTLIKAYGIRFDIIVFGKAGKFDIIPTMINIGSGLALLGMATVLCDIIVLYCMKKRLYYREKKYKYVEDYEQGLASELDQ
Outline: (§1)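 1321N1 astrocytoma cells stably expressing human P2X1, P2X2, P2X3 or P2X4 receptor. Calcium influx was induced by ATP at the EC80 for each subtype. Results are given as IC50 (μM) or % inhibition at the indicated concentration.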

[3] = molecular target: T1, P2X purinoceptor 3 (Mus musculus); assay: Antagonist activity at P2X3R in mouse TG sensory neurons assessed as inhibition of P2X3R agonist alpha,beta-meATP-induced current at 1 uM at -65 mV holding potential by whole cell voltage clamp method relative to control
Outline: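 Mouse trigeminal sensory neurons were recorded by whole-cell patch clamp. Test compound (0.001–10 μM) was applied before 10 μM α,β-meATP, and inhibition of the agonist-evoked P2X3 current was measured. IC50 was taken from concentration–inhibition curves. N = 5–6 cells.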

[4] = molecular target: T3, P2X purinoceptor 3 (Homo sapiens) (UniProt P56373); assay: Antagonist activity at human P2X3R transfected in human 1321N1 cells assessed as inhibition of ATP-induced calcium influx relative to control; assay type: cell-based; details: concentration not given here; outline: as §1
T3 sequence (whole entry): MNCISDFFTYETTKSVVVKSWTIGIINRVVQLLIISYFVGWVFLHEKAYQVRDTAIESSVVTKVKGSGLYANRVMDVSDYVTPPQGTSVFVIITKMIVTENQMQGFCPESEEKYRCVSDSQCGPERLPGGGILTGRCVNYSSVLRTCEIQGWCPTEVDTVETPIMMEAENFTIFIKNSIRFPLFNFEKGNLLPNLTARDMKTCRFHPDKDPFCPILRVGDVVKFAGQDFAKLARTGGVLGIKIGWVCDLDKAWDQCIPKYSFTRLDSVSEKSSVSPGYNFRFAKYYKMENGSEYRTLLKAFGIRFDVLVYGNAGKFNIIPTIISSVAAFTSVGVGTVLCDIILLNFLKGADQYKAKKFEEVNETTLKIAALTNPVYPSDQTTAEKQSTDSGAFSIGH

An Activity [1] of 23% was found for `CC1(C)O[C@@H]2[C@H](O1)[C@@H](COP(=O)(O)OP(=O)(O)OP(=O)(O)O)O[C@H]2n1cnc2c(N)ncnc21` in this work.

An inhibition [2] of 12%, an inhibition [3] of 25% and an inhibition [4] of 8% were found for `Nc1ncnc2c1ncn2[C@@H]1O[C@H](COP(=O)(O)OP(=O)(O)OP(=O)(O)O)[C@H]2OCO[C@H]21` in this work.
